Shown are actives, neighbours in structure and some others; about 10% of the full set was active somewhere.
PMI act satM6P = human PMI activators, high substrate, primary screen, biochemical, fluorescence intensity, near-saturating mannose 6-phosphate | Mannose-6-phosphate isomerase (Homo sapiens), P34949 | activation factor at 20 µM | coupled PMI enzyme assay, resazurin fluorescence, 20 min; stronger effect = higher value; 1 = untreated enzyme, 0 = substrate-free blank | AID 1216, 2008 | 190,000 compounds, 0.34% hits;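 active = activation factor of 2 or more at 20 µM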
Target sequence (P34949 whole entry, looked up): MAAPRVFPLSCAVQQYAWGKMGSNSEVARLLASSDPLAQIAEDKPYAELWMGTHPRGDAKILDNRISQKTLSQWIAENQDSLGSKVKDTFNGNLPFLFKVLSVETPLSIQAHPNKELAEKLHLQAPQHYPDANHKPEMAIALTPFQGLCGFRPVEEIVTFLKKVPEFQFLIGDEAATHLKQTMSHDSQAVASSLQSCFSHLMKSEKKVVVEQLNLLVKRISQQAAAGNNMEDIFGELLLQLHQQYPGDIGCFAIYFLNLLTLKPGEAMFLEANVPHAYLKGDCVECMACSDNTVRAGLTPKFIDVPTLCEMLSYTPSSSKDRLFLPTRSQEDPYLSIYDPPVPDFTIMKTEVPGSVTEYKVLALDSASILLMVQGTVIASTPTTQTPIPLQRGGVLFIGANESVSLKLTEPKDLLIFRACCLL
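test system = human PMI in coupled enzyme assay | medium = HEPES-buffered pH 7.4 with magnesium and detergent | also added = 1.0 mM mannose-6-phosphate substrate with 0.22 mM NADP+ | compound = 20 µM single dose | times = 20 min incubation at room temperature | measured by = resorufin fluorescence (Ex 544/Em 590 nm) from resazurin via diaphorase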
WT yeast gro inh = growth inhibition of WT strain, primary screen, mitochondrial fusion inhibitor project, WT and mutant strains, chemical genetic; mitochondrial fusion phenotypic screen; inhibition, % at 10 µM; 190,000 compounds, 2.1% hits; in the data active = inhibition above about 58%; tested in S. cerevisiae
Diaphorase act = compounds boosting diaphorase resazurin reduction – biochemical, uHTS, resorufin fluorescence, counter-screen for diaphorase-coupled primary assays, primary screen; 190,000 compounds, 0.005% hits; Diaphorase/resazurin coupled assay, 16 min; stronger effect = higher value; 1 = vehicle wells, 0 = NADH-free wells; activation factor at 20 µM; AID 1229, 2008;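 active = diaphorase activity raised at least twofold by the compound at 20 µM; inactive = activation factor below 2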
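Material: Purified diaphorase enzyme from Clostridium kluyveri | Buffer or medium: 50 mM HEPES pH 7.4 with 4.542 mM MgCl2, 0.005% Tween 20 | Times: 16 min enzyme reaction, ambient temperature | Signal: Red resorufin fluorescence at 544/590 nm excitation/emission | Measure: Increased resorufin signal from activators or reducing compounds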
PMI activator = activators of human PMI, primary screen, biochemical, fluorescence intensity, near-Km mannose 6-phosphate | purified human PMI, coupled resazurin fluorescence, 20 min; stronger effect = higher value; 1 = vehicle control, 0 substrate-free wells | Mannose-6-phosphate isomerase (Homo sapiens), P34949 | activation factor at 20 µM | AID 1214, 2008 | 190,000 compounds, 0.005% hits;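 active = activation factor of 2 or more at 20 µM, relative to plate controls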
L major viab = Leishmania major promastigote growth inhibition, primary screen; Leishmania major promastigotes, resazurin fluorescence viability; inhibition, % at 10 µM; 200,000 compounds, 9% hits; in the data active = inhibition above about 50%;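 note: promastigotes grown with compound for 44 hours at 28 °C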
* marks the source's active call; other numbers are inactive results.

SMILES	PMI act satM6P	WT yeast gro inh	Diaphorase act	PMI activator	L major viab
COc1ccc(N2CCN(C(=O)c3cc(N4C(=O)C5C6CCC(C6)C5C4=O)ccc3Cl)CC2)cc1 (stereo not given)	0.9	-9	0.9	0.9	86*
COC(=O)c1ccc(CSc2nnc(C)n2N)o1	1.1	5	1	1.1	-3
COc1cc(CNn2cn[nH]c2=S)cc(Br)c1OCc1ccccc1F	1	72*	0.7	0.9	9
CCC1=Nc2cc(C(=O)NCCCOC)ccc2Sc2ccccc21	1.7	4	1	1.5	19
O=C(c1ccc(COc2ccccc2Br)o1)N1N=C(C(F)F)CC1(O)C(F)F (stereo not given)	0.9	7	0.8	1	-1
O=C(/C=C\c1ccc2c(c1)OCO2)Nc1c2c(nn1-c1ccc(Cl)cc1)CSC2	0.9	20	0.8	1	95*
Cc1ccc(-n2c(SCC(=O)N(C)C3CCS(=O)(=O)C3)nc3ccccc3c2=O)cc1 (stereo not given)	1.1	6	0.9	1	-4
CC(C)c1ccccc1NC(=S)NC(C)c1ccccc1 (stereo not given)	1.2	60*	0.9	1.1	97*
CCC(C)(C)C1CCC(=NNC(=S)Nc2ccccc2)CC1 (stereo not given)	2.3*	55	0.9	1.7	1
CN(CC(=O)N1CCCC1)S(=O)(=O)c1ccc2ccccc2c1	0.9	-18	0.9	0.9	-4
COc1ccc(-c2cc(C(=O)N3CCN(C(c4ccccc4)c4ccccc4)CC3)no2)cc1	1	-5	0.9	0.9	3
N#CCC(=O)N/N=C/c1cc(-c2ccccc2)n(-c2ccc(Cl)cc2)c1-c1ccccc1	1	80*	0.9	0.9	12
COc1cccc2c1OCC([C@@H]1C[C@H]3CN(Cc4cccc(Cl)c4)C(=O)[C@]34CCCN14)=C2	1	24	0.9	1	59*
O=C(NCCNC1CCC(c2ccccc2)CC1)c1ccc(F)cc1 (stereo not given)	1.1	22	1.2	1	94*
CC(C)(C)c1nn2cnnc2n(/N=C/c2ccccc2)c1=O	1	6	1	1	-4
O=C(Nc1ccc(Br)cc1)N1CCCCC1	1	-12	1.1	1	-6
COc1cc2c(cc1OC)C1=NC(=O)CN1C(SCc1ccccc1)=N2	1	5	0.7	0.8	0
O=[N+]([O-])c1ccc(NCCNS(=O)(=O)c2ccccc2)c(C(F)(F)F)c1	0.9	-1	1	0.9	79*
Cc1c(Cl)cccc1NC(=O)CCC(=O)NNC(=O)c1ccccc1Cl	1	4	0.9	1	-7
CCCOc1ccc(OCCCCNC(C)CC)cc1 (stereo not given)	1	2	0.9	0.9	99*
CCC1C(c2ccccc2)N(C)C(c2ccccc2)CC1(O)c1ccccc1 (stereo not given)	0.9	76*	0.8	0.8	53*
Cc1ccc(OCCCCn2ccnc2)c([N+](=O)[O-])c1	1	12	1	0.8	96*
O=C(C1CCCN(S(=O)(=O)c2ccccc2[N+](=O)[O-])C1)N1CCCC1 (stereo not given)	0.9	5	0.8	0.8	-4
O=S(=O)(Cc1ccccc1)Cc1cnc(Cl)s1	0.9	-2	0.9	1	-7
CCN(C(=O)COC(=O)/C=C/c1ccc(O)c(OC)c1)C1CCS(=O)(=O)C1 (stereo not given)	0.8	-7	0.8	0.9	20
SMILES	PMI act satM6P	WT yeast gro inh	Diaphorase act	PMI activator	L major viab
N#Cc1c(Nc2ccccc2)sc(C(=O)c2ccc(F)cc2)c1N	1	-16	0.8	1.1	66*
CNc1cc(C(F)(F)F)nc(-c2ccccn2)n1	1.1	-6	1	1	-6
O=C(NCC(c1cccnc1)N1CCN(c2ccccc2F)CC1)c1cccc(Cl)c1 (stereo not given)	1	19	1	1	94*
Cc1ccc(-c2nc(SCC(=O)NCCN3C(=O)CSC3=O)[nH]c2-c2ccc(C)cc2)cc1	0.8	-7	0.7	0.8	81*
O=C1C(Cl)=C(Nc2ccccc2)C(=O)c2ccccc21	0.5	15	0.7	1	-5
CCc1cccc(C)c1NC(=O)C1CN(S(=O)(=O)c2ccccc2)CCN1S(=O)(=O)c1ccccc1 (stereo not given)	1	-4	0.8	1	7
O=S(=O)(/N=C(/c1ccccc1)N1CCCCC1)c1ccccc1	0.9	-12	0.9	0.9	32
CCOC(=O)C1=C(O)/C(=C/c2ccc(CNC(=O)C(=O)Nc3ccc(C)cc3)o2)N=C1C	1.5	-7	0.9	1.4	-3

High-throughput results deposited in PubChem by several laboratories.
